Measurements from paper PMC11310838 (RSC Advances, 2024).
Like-named read-outs stand apart in the source and are kept apart here.

What was measured:
[1] = system: cancer cell lines (HCT116, HEPG2, MCF7); assay: SRB single-dose screen, summary over cancer cell lines; assay type: cell-based; details: Homo sapiens, 48 h, read-out: percentage of cell growth inhibition on the cancer cell lines
Outline: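 Human carcinoma lines grown as monolayers in DMEM with 10% FBS and 1% penicillin–streptomycin. Each test compound was applied once at 100 μM for 48 h, with final DMSO at most 0.1% (v/v) in control and treated wells. Growth was measured by sulforhodamine-B staining, with OD read at 570 nm. Percentage growth inhibition was calculated from viability relative to the untreated control.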

[2] = system: HDF cell line (Human Dermal Fibroblasts); assay: Sulforhodamine B; assay type: cell-based; details: 48 h; for inhibition at 100 µM: Homo sapiens, HDF, read-out: Percentage of cell growth inhibition at [100 μM] HDF
Outline: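 Normal human dermal fibroblasts came from the National Cancer Institute, Cairo. Final DMSO was ≤0.1% (v/v). Cells were exposed to the test compound at a single 100 μM dose for 48 h. Growth inhibition was measured by the sulforhodamine-B method, with absorbance read at 570 nm and expressed as percentage of cell viability.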

HEPG2 cell line = assay: Sulforhodamine B; assay type: cell-based, human; details: for IC50: read-out: IC50 (μM) ± SD HEPG2; for inhibition at 100 µM: read-out: Percentage of cell growth inhibition at [100 μM] HEPG2
Outline: (§1)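 Carcinoma lines came from the National Cancer Institute, Cairo, and were grown as monolayers in DMEM with 10% FBS and 1% penicillin–streptomycin. Final DMSO was ≤0.1% (v/v). Cells were treated for 48 h either at a single 100 μM dose (% growth inhibition) or at 0, 6.25, 12.5, 25 and 50 μM. SRB staining was read at 570 nm as % viability. IC50 came from dose–response curve fitting.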

HCT116 cell line = assay: Sulforhodamine B; assay type: cell-based, human; details: for inhibition at 100 µM: read-out: Percentage of cell growth inhibition at [100 μM] HCT116
Outline: as §1

EGFR kinase = EGFR kinase (Homo sapiens, UniProt P00533); assay: EGFR kinase inhibitory assay; assay type: biochemical; details: for % of EGFR inhibition: concentration not given, average of three replicates
MCF7 cell line = assay: Sulforhodamine B; assay type: cell-based, human; details: for IC50: read-out: IC50 (μM) ± SD MCF7; for inhibition at 100 µM: read-out: Percentage of cell growth inhibition at [100 μM] MCF7
Outline: as §1

[3] = Homo sapiens, HCT-116, 48 h, read-out: IC50 (μM) ± SD HCT116, 48 h treatment, SRB
[4] = single dose 100 μM, 48 h, SRB, mean ± SD

Sequence of EGFR kinase (P00533 25-1210): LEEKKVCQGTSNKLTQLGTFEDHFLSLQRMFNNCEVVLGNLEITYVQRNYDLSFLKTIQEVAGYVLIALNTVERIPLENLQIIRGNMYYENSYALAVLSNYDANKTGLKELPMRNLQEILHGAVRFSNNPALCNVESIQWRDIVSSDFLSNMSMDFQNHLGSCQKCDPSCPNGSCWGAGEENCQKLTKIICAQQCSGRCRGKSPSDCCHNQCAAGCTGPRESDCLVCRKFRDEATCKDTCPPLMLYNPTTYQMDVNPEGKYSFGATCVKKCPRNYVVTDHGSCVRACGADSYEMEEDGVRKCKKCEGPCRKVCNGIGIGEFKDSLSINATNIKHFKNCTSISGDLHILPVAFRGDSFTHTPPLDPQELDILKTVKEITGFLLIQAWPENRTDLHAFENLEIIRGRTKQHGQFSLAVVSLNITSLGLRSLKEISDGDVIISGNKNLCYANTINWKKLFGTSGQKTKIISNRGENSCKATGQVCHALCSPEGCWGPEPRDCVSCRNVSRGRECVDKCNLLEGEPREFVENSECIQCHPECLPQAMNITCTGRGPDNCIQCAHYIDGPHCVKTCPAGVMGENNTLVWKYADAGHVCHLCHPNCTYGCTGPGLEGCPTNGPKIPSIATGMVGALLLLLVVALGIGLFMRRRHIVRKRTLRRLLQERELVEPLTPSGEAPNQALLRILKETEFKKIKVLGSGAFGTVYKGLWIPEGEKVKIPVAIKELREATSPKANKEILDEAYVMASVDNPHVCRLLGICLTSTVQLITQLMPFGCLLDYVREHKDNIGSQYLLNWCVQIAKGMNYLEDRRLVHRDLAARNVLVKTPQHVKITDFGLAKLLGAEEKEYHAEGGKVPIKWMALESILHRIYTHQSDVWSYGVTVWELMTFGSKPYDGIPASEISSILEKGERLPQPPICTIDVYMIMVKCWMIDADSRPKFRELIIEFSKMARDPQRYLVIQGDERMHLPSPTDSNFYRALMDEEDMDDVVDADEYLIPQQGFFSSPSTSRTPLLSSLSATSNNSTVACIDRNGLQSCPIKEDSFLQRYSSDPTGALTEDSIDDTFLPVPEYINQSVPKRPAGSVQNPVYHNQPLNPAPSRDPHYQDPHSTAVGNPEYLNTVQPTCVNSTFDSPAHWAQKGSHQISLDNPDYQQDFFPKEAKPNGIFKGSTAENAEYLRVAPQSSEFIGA

Structure (SMILES)	inhibition at 100 µM [1] [%]	inhibition at 100 µM [2] [%]	IC50 (HEPG2 cell line; Homo sapiens, HepG2, 48 h) [µM]	inhibition at 100 µM (HEPG2 cell line; Homo sapiens, HepG2, 48 h) [%]	IC50 (HCT116 cell line; [3]) [µM]	inhibition at 100 µM (HCT116 cell line; Homo sapiens, HCT-116, 48 h) [%]	IC50 (EGFR kinase) [µM]	% of EGFR inhibition (EGFR kinase) [%]	IC50 (MCF7 cell line; Homo sapiens, MCF7, 48 h) [µM]	inhibition at 100 µM (MCF7 cell line; Homo sapiens, MCF7, 48 h) [%]	Percentage of cell growth inhibition at [100 μM] HDF ([2]; single dose 100 μM, SRB, normal cells, mean ± SD) [%]	IC50 (HEPG2 cell line; 48 h treatment, SRB) [µM]	Percentage of cell growth inhibition at [100 μM] HEPG2 (HEPG2 cell line; [4]) [%]	IC50 (HCT116 cell line; read-out: IC50 (μM) ± SD HCT116, 48 h treatment, SRB) [µM]	Percentage of cell growth inhibition at [100 μM] HCT116 (HCT116 cell line; [4]) [%]	IC50 (MCF7 cell line; 48 h treatment, SRB) [µM]	Percentage of cell growth inhibition at [100 μM] MCF7 (MCF7 cell line; [4]) [%]
NC(=S)NN=Cc1ccccc1OCC(=O)N1CCN(C(=O)COc2ccccc2C=NNC(N)=S)CC1 [Compound 7b, 1,1′-(Piperazine-1,4-diyl)bis(2-(2-(2-carbamothioylhydrazono)methylphenoxy)ethanone)]	> 80	66.5 ± 11.5	41.3 ± 3.9	89.1 ± 2.22	20.7 ± 1.5	90.1 ± 3.41	0.0035 ± 0.0001	89.7 ± 2.8	48.5 ± 4.8	88.9 ± 5.46	–	–	–	–	–	–	–
Cc1nc(NN=Cc2ccc(OCC(=O)N3CCN(C(=O)COc4ccc(C=NNc5nc(C)c(N=Nc6ccccc6)s5)cc4)CC3)cc2)sc1N=Nc1ccccc1 [Compound 9a, 1,1′-(Piperazine-1,4-diyl)bis(2-(4-(((4-methyl-5-(phenylazo)thiazol-2-yl)hydrazono)methyl)-phenoxy)ethanone)]	> 80	18.2 ± 11.5	23.8 ± 4	74.7 ± 4.49	9.98 ± 2	81 ± 3.91	0.0121 ± 4e-05	83.7 ± 1.4	13.7 ± 2.3	85.9 ± 5.94	–	–	–	–	–	–	–
Cc1ccc(N=Nc2sc(NN=Cc3ccc(OCC(=O)N4CCN(C(=O)COc5ccc(C=NNc6nc(C)c(N=Nc7ccc(C)cc7)s6)cc5)CC4)cc3)nc2C)cc1 [Compound 9b, 1,1′-(Piperazine-1,4-diyl)bis(2-(4-(((4-methyl-5-(4-tolylazo)thiazol-2-yl)hydrazono)methyl)-phenoxy)ethanone)]	> 80	27.6 ± 25.1	26.5 ± 2.7	56.5 ± 4.93	11.5 ± 2.5	85.2 ± 2.11	0.0546 ± 0.0009	74.8 ± 1.6	24.7 ± 3.6	89.5 ± 2.34	–	–	–	–	–	–	–
Cc1nc(NN=Cc2ccc(OCC(=O)N3CCN(C(=O)COc4ccc(C=NNc5nc(C)c(N=Nc6ccc([N+](=O)[O-])cc6)s5)cc4)CC3)cc2)sc1N=Nc1ccc([N+](=O)[O-])cc1 [Compound 9e, 1,1′-(Piperazine-1,4-diyl)bis(2-(4-(((4-methyl-5-(4-nitrophenylazo)thiazol-2-yl)hydrazono)methyl)-phenoxy)ethanone)]	> 80	18.6 ± 32.1	32.2 ± 4.5	77.5 ± 7.73	20.4 ± 3.4	86.8 ± 2.09	–	–	22 ± 4.5	84.6 ± 2.02	–	–	–	–	–	–	–
O=C(COc1ccc(C=NN=c2sc(-c3ccc(Cl)cc3)nn2-c2ccccc2)cc1)N1CCN(C(=O)COc2ccc(C=NN=c3sc(-c4ccc(Cl)cc4)nn3-c3ccccc3)cc2)CC1 [Compound 13b, 1,1′-(Piperazine-1,4-diyl)bis(2-(4-(((5-(4-chlorophenyl)-3-phenyl-1,3,4-thiadiazol-2(3H)-ylidene)-hydrazono)methyl)phenoxy)ethanone)]	> 80	79.2 ± 3.71	24.5 ± 4	85.1 ± 3.16	18.4 ± 4	89.3 ± 2.83	–	–	19.4 ± 3	90.8 ± 1.39	–	–	–	–	–	–	–
O=C(COc1ccccc1C=NN=c1sc(-c2ccccc2)nn1-c1ccccc1)N1CCN(C(=O)COc2ccccc2C=NN=c2sc(-c3ccccc3)nn2-c2ccccc2)CC1 [Compound 13c, 1,1′-(Piperazine-1,4-diyl)bis(2-(2-(((3,5-diphenyl-1,3,4-thiadiazol-2(3H)-ylidene)hydrazono)-methyl)phenoxy)ethanone)]	–	60.8 ± 3.09	–	68.8 ± 12.7	–	76.4 ± 5.38	–	–	–	86.2 ± 1.83	–	–	–	–	–	–	–
O=C(COc1ccccc1C=NN=c1sc(-c2ccc(Cl)cc2)nn1-c1ccccc1)N1CCN(C(=O)COc2ccccc2C=NN=c2sc(-c3ccc(Cl)cc3)nn2-c2ccccc2)CC1 [Compound 13d, 1,1′-(Piperazine-1,4-diyl)bis(2-(2-(((5-(4-chlorophenyl)-3-phenyl-1,3,4-thiadiazol-2(3H)-ylidene)-hydrazono)methyl)phenoxy)ethanone)]	–	64 ± 10.8	–	80 ± 3.39	–	88.9 ± 1.38	–	–	–	86.4 ± 2.56	–	–	–	–	–	–	–
O=C(COc1ccc(C=NN=c2[nH]c(-c3ccccc3)cs2)cc1)N1CCN(C(=O)COc2ccc(C=NN=c3[nH]c(-c4ccccc4)cs3)cc2)CC1 [Compound 15a, 1,1′-(Piperazine-1,4-diyl)bis(2-(4-(((4-phenylthiazol-2(3H)-ylidene)hydrazineylidene)methyl)-phenoxy)ethanone)]	–	50.2 ± 21.5	–	67.9 ± 7.03	–	78.1 ± 6.5	–	–	–	87.3 ± 1.63	–	–	–	–	–	–	–
COc1ccc(-c2csc(=NN=Cc3ccc(OCC(=O)N4CCN(C(=O)COc5ccc(C=NN=c6[nH]c(-c7ccc(OC)cc7)cs6)cc5)CC4)cc3)[nH]2)cc1 [Compound 15b, 1,1′-(Piperazine-1,4-diyl)bis(2-(4-(((4-(4-methoxyphenyl)thiazol-2(3H)-ylidene)hydrazineylidene)-methyl)phenoxy)ethanone)]	–	48 ± 48.5	–	83.4 ± 9.48	–	21.8 ± 16.5	–	–	–	50.6 ± 10.2	–	–	–	–	–	–	–
O=C(COc1ccc(C=NN=c2[nH]c(-c3cc4ccccc4oc3=O)cs2)cc1)N1CCN(C(=O)COc2ccc(C=NN=c3[nH]c(-c4cc5ccccc5oc4=O)cs3)cc2)CC1 [Compound 15e, 1,1′-(Piperazine-1,4-diyl)bis(2-(4-(((4-(coumarin-3-yl)thiazol-2(3H)-ylidene)hydrazineylidene)-methyl)phenoxy)ethanone)]	–	68.1 ± 10.1	–	74.4 ± 4.88	–	73.9 ± 4.08	–	–	–	68.4 ± 7.33	–	–	–	–	–	–	–
O=C(COc1ccccc1C=NN=c1[nH]c(-c2cc3ccccc3oc2=O)cs1)N1CCN(C(=O)COc2ccccc2C=NN=c2[nH]c(-c3cc4ccccc4oc3=O)cs2)CC1 [Compound 15h, 1,1′-(Piperazine-1,4-diyl)bis(2-(2-(((4-(coumarin-3-yl)thiazol-2(3H)-ylidene)hydrazineylidene)-methyl)phenoxy)ethanone)]	–	44 ± 51.5	–	70.1 ± 8.68	–	36.4 ± 13.8	–	–	–	46.7 ± 11.3	–	–	–	–	–	–	–
COc1cccc2c1C(=O)c1c(O)c3c(c(O)c1C2=O)C[C@@](O)(C(=O)CO)C[C@@H]3O[C@H]1C[C@H](N)[C@H](O)[C@H](C)O1 [DOX, reference compound]	–	–	–	–	–	–	–	–	–	–	30.53 ± 9.75	8.42 ± 1.7	89.09 ± 0.63	7.7 ± 1.5	82.77 ± 2.98	7.59 ± 1.4	86.37 ± 1.82
